High-throughput results (PubChem BioAssay)
In the library only some 2.5% were active in any assay of this set; here they are far more common.
NTR1 ag = agonists of human neurotensin receptor NTR1 | 0.17% of 330,000 active | NTR1-U2OS beta-arrestin-GFP spot imaging, agonist mode | P30989 | activation, % at 20 µM;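 active means activation at or above 40% of the spot to cytoplasm intensity ratio, with at least 20 cells analyzed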;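 further: 0% = DMSO without peptide and 100% = 100 nM NTR1 peptide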
MC4R barr agon = human MC4R agonism via beta-arrestin | U2OS MC4R beta-arrestin complementation, luminescence; percent of melanotan II response, DMSO zero | activation, % at 8.9 µM | 0.98% of 360,000 active;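 active means activation above a per-plate cutoff, the mean activation of sample wells on that plate plus 3 SD, cut at about 8% in these data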
PG9 Ab binder = small molecules binding HIV-1 gp120 antibody PG9. TR-FRET gp120-PG9 antibody binding. inhibition, % at 6.7 µM. 0.43% of 360,000 active. AID 624416; in the data active means inhibition above about 8.5%
MC4R antagonist = antagonists of human melanocortin 4 receptor (MC4R) | AID 540295 | inhibition, % at 6.5 µM | MC4R-expressing cells, MTII-stimulated cAMP, LANCE TR-FRET | 0.48% of 360,000 active | P32245;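 active means inhibition above its plate's cutoff, the mean of tested wells on that plate plus 3 SD, cut at about 29% in these data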;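 further: 0% = Melanotan II alone and 100% = Melanotan II plus saturating MCL0020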
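System: U2OS-MC4R stable cell line; Technique: Eu-cAMP/anti-cAMP TR-FRET, emission 671 nm; Repeats: single well per compound; Also added: Melanotan II; Dosing: one concentration, 6.5 µM nominal; Schedule: 30-min compound, 1-h challenge, 1-h detection, room temperature.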
Rev-erbA mod = Rev-erb alpha (human) modulation | activity, % at 10 µM | Rev-erbα–FITC-DNA binding, fluorescence polarization, 90 min | 0.79% of 370,000 active | P20393;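 active means activity above about 14%, limit read from the data; passing the limit was not always enough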;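 further: 0% = DMSO wells with 35 nM protein and 100% = DMSO wells with 750 nM protein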
Target sequence (P20393 whole entry, looked up): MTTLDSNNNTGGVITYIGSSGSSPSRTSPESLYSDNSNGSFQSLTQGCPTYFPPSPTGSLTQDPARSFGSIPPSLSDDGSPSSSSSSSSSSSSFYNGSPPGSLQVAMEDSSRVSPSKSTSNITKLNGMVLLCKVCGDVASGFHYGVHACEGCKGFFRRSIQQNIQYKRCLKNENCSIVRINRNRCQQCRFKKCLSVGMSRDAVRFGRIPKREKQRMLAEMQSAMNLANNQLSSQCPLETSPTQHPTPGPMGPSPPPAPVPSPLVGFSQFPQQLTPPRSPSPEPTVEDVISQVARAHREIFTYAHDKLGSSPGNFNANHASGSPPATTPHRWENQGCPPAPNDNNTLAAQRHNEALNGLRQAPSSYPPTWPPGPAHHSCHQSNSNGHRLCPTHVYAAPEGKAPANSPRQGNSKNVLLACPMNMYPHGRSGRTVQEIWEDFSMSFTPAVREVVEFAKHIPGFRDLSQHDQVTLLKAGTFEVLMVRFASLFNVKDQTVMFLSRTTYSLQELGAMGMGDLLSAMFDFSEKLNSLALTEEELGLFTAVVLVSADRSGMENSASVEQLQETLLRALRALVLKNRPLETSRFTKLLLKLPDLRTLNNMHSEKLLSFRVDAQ
MC4R barr conf = human MC4R beta-arrestin agonism confirmation | 31% of 2,400 active | activation, % at 8.9 µM | shares compounds with MC4R barr agon | U2OS MC4R beta-arrestin recruitment, luminescence; scaled DMSO 0%, Melanotan II 100%;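 active means mean activation across replicates above the hit cutoff set in the earlier primary screen, cut at about 8% in these data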
MOR DOR agonist = activates mu-delta opioid heterodimer, MC4R agonist counter-screen; U2OS PathHunter beta-arrestin, beta-gal luminescence; percent of deltorphin B response, DMSO zero; shares compounds with MC4R barr agon; 5.8% of 2,400 active; activation, % at 9.2 µM;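 active means mean activation across replicates exceeds the hit threshold derived in the earlier primary screen, cut at about 18% in these data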;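 further: 100% = deltorphin B at 0.9 µM final and 0% = DMSO alone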
Starred values were filed as active, the others as inactive; / = no result given.

SMILES	NTR1 ag	MC4R barr agon	PG9 Ab binder	MC4R antagonist	Rev-erbA mod	MC4R barr conf	MOR DOR agonist
COc1cccc2cc(C(N)=O)oc12	0.6	-2.5	-3.6	12.1	1.6	/	/
CCN(CC)CCOC(=O)c1cccnc1	/	/	/	/	-1.7	/	/
CC(C)(C)c1ccc2c(c1)OC(C(=O)N/N=C/c1ccc[nH]1)CO2 (stereo unspecified)	/	/	/	/	3.2	/	/
CN(C)C(=O)c1cccc(-c2cnc3c(NC=O)cc(-c4ccccc4F)cn23)c1	/	9.8*	0.8	-21.3	0.5	11.0*	1.4
CSc1nc(SCCN(C)C)c2c3c(sc2n1)COC(C)(C)C3	1.7	-0.3	-2.6	20.5	3.2	/	/
C=CCNc1cccc2c1S(=O)(=O)N[C@@H](CC(C)C)CO2	/	/	0.0	/	-1.4	/	/
COc1ccc(CC(=O)Nc2ccc(N3CCOCC3)cc2)cc1OC	-0.4	9.6*	-2.6	6.0	9.1	9.6*	10.5
COc1ccccc1C(=O)NC(=S)Nc1ccc(NC(=O)c2ccco2)cc1	5.0	11.4*	2.1	2.5	-5.3	3.4	4.4
COc1cc(/C=N/NC(=S)NC2CC3CC2C2C=CCC32)ccc1O (stereo unspecified)	35.2	9.9*	-2.3	-16.2	-2.1	5.2	8.2
O=C(Nc1ccc2c(c1)OCO2)c1cc2n(n1)C(C(F)(F)F)CC(c1ccccc1)N2 (stereo unspecified)	2.0	15.3*	1.3	-1.7	-0.5	3.3	6.2
Cc1ccc(-c2c(C#N)c(N)n(-c3ccccc3)c(=O)c2C#N)cc1	0.9	1.4	-1.0	4.2	-0.1	/	/
Cc1ccc(CNC(=S)Nc2ccc(C)c([N+](=O)[O-])c2)cc1	6.7	13.0*	-4.4	1.6	-6.4	-0.3	7.4
Cc1nc2c(-c3ccc(F)cc3)c(C)nn2c(C)c1CCC(=O)Nc1ccccc1F	10.1	12.9*	-0.4	2.1	8.3	-1.9	4.3
CCCCCCCCN1C(=O)[C@@H](CC(=O)N2CCCC2)C[C@@]2(C(=O)OC)C1=C[C@H](C(C)(C)C)O[C@@H]2C	/	/	-0.1	/	2.5	/	/
O=C(C1=C(O)C(=O)N(CCCn2ccnc2)C1c1ccccc1)c1ccco1 (stereo unspecified)	1.1	-0.5	/	1.2	/	/	/
NC(=O)COC(=O)CC1CC2CCC1C2 (stereo unspecified)	1.1	-1.9	-3.0	1.4	-0.5	/	/
COc1cccc(-c2cnc3c(NC=O)cc(-c4ccc(N(C)C)cc4)cn23)c1	/	14.6*	1.2	-5.1	-1.1	7.8	2.5
CCCCCCCCCCS(=O)(=O)N/N=C/c1ccc([N+](=O)[O-])cc1	-0.4	13.1*	0.0	10.3	-2.2	7.0	2.3
CCc1nnc(NC(=O)CSc2nc3cccnc3n2C2CCCCC2)s1	5.1	0.3	-1.3	7.8	0.7	/	/
CCC[C@H]1[C@@H](NC(=O)NCC)CC[C@@]23CCCN2C(=O)CCC[C@@H]13	/	/	/	/	1.0	/	/
C=CCc1cc(/C=N/NC(=O)CSc2nnc(CCCc3ccc(OC)cc3)o2)cc(OC)c1O	-0.4	33.4*	-3.0	13.9	8.4	4.9	3.5
COc1ccccc1C(=O)n1ccc2ccc(-c3ccc4ccn(Cc5ccccc5)c4c3)cc21	/	/	/	/	5.1	/	/
C=CCN1C(=O)[C@H](CC(=O)NCC2CCCCC2)[C@@]2(C(=O)OCC)CCCC=C12	/	/	/	/	7.5	/	/
C=C(C)COc1ccc(-c2n[nH]c(C)c2Oc2ccccc2OC)c(O)c1	23.3	11.8*	-1.9	5.2	-0.8	5.1	8.0
Nc1c2nc(-c3ccccc3)[nH]c(=O)c2nc(=O)n1-c1ccccc1	12.4	14.6*	1.9	12.6	16.7	6.0	7.0
SMILES	NTR1 ag	MC4R barr agon	PG9 Ab binder	MC4R antagonist	Rev-erbA mod	MC4R barr conf	MOR DOR agonist
c1cc2c(cc1C1CCCCC1)c1c3n2CCCNC3CCC1 (stereo unspecified)	2.2	15.3*	-0.4	-11.7	0.3	32.4*	11.4
C=CCOc1ccc(/C=C/C(=O)OCC(=O)NCc2cccc(OC)c2)cc1	-0.2	28.2*	-0.3	3.2	-1.8	1.9	5.5
Cc1ccc(OCC(=O)Nc2sc3c(c2C#N)CCC3)cc1C	-2.1	14.5*	-1.6	3.1	0.8	2.1	5.2
Cc1cc(-c2nnc(SCC(=O)c3ccc(Cl)cc3)o2)no1	0.9	-0.1	2.1	-1.5	0.9	/	/
COc1ccc(CC(=O)OCC(=O)N2N=C(c3ccccc3)CC2c2ccc(OC)cc2)cc1 (stereo unspecified)	0.9	-1.5	-2.0	6.6	-2.5	/	/
COc1ccccc1CCn1cnc(-c2ccc(F)cc2F)c1CC(C)C	/	/	1.0	/	8.1	/	/
COc1ccc(-c2cnnc(N/N=C/c3ccc(OC)c(OC)c3)n2)cc1	3.8	12.7*	0.6	-5.2	0.1	-2.9	5.2
Cc1ccc(OCC(=O)Nc2sc3c(c2C#N)CCC3)cc1	4.3	11.4*	0.9	2.6	0.5	0.9	2.6
Cc1cc2cc3c(cc2n2c(SCC(=O)Nc4nc(-c5ccccc5)cs4)nnc12)OCO3	/	/	/	/	20.5	/	/
COC(=O)[C@]12C[C@H](CC(=O)NCc3cccc4ccccc34)C(=O)N(CCc3ccc(OC)c(OC)c3)C1=C[C@H](C(C)(C)C)O[C@@H]2C	/	/	0.2	/	5.5	/	/
CC(C)(C)c1ccc2c(c1)OC(C(=O)N/N=C\c1ccc[nH]1)CO2 (stereo unspecified)	3.6	11.3*	-0.1	11.2	-0.1	3.9	10.0
C=CCc1cc(/C=N\NC(=O)CSc2nnc(CCCc3ccc(OC)c(C)c3)o2)cc(OC)c1O	2.4	22.8*	-1.4	3.6	-5.6	0.3	4.3
C=CCN(C)CC#Cc1ccc(OC)cc1	/	/	/	/	-1.1	/	/
NC(=Nc1cccc(F)c1)NC(=O)OCc1ccccc1	/	/	/	/	0.9	/	/
Cc1ccc(CNC(=O)Cn2c(=O)c3sccc3n(Cc3ccc([N+](=O)[O-])cc3)c2=O)cc1	17.4	14.2*	-2.9	15.3	0.1	-3.1	3.4
Nc1nnc(-c2ccccc2F)s1	0.3	-0.3	0.5	1.3	8.2	/	/
CCCCC(=O)Nc1sc2c(c1C(=O)OCC)CCC(C=O)=C2Cl	19.6	10.5*	/	14.7	/	6.8	4.9
